{
  "source": "ChEMBL document CHEMBL3414565",
  "about": "“Discovery of novel AHLs as potent antiproliferative agents” (Eur J Med Chem, 2015)",
  "key": {"MCF7 [1]": {"tested_on": "MCF7", "experiment": "Cell cycle arrest in human MCF7 cells assessed as accumulation at G2/M phase after 12 to 24 hrs by propidium iodide staining-based flow cytometry", "type": "functional"}, "MCF7 [2]": {"tested_on": "MCF7", "experiment": "Induction of apoptosis in human MCF7 cells assessed as early apoptotic cells at 8 uM after 12 hrs by annexin V-FITC/propidium iodide staining-based flow cytometry (reference value: 7.2%)", "type": "functional", "procedure,_shortened": "(§1)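 MCF-7 cells were plated at 5.0 × 10^6 cells/mL and held 12 or 24 h at 37 °C. Exponentially growing cells then received complete medium (blank) or compound at 0, 2, 4 or 8 for 12 or 24 h. Harvested cells were stained with Annexin V-FITC/PI and analysed by flow cytometry. Quadrants were scored as live, early apoptotic (annexin+/PI−), late apoptotic (double positive) and damaged (PI+ only).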"}, "MCF7 [3]": {"tested_on": "MCF7", "experiment": "Induction of apoptosis in human MCF7 cells assessed as necrotic cells at 4 uM after 12 hrs by annexin V-FITC/propidium iodide staining-based flow cytometry (reference value: 4.7%)", "type": "functional", "procedure,_shortened": "as §1"}, "MCF7 [4]": {"tested_on": "MCF7", "experiment": "Induction of apoptosis in human MCF7 cells assessed as late apoptotic cells at 4 uM after 12 hrs by annexin V-FITC/propidium iodide staining-based flow cytometry (reference value: 2.7%)", "type": "functional", "procedure,_shortened": "as §1"}, "MCF7 [5]": {"tested_on": "MCF7", "experiment": "Induction of apoptosis in human MCF7 cells assessed as early apoptotic cells at 8 uM after 24 hrs by annexin V-FITC/propidium iodide staining-based flow cytometry (reference value: 4.5%)", "type": "functional", "procedure,_shortened": "as §1"}, "MCF7 [6]": {"tested_on": "MCF7", "experiment": "Cell cycle arrest in human MCF7 cells assessed as accumulation at G1/G0 phase at 8 uM after 24 hrs by propidium iodide staining-based flow cytometry (reference value: 46.77%)", "type": "functional"}, "MCF7 [7]": {"tested_on": "MCF7", "experiment": "Induction of apoptosis in human MCF7 cells assessed as necrotic cells at 8 uM after 12 hrs by annexin V-FITC/propidium iodide staining-based flow cytometry (reference value: 4.7%)", "type": "functional", "procedure,_shortened": "as §1"}, "MCF7 [8]": {"tested_on": "MCF7", "experiment": "Cell cycle arrest in human MCF7 cells assessed as accumulation at G1/G0 phase at 2 uM after 24 hrs by propidium iodide staining-based flow cytometry (reference value: 46.77%)", "type": "functional"}, "MCF7 [9]": {"tested_on": "MCF7", "experiment": "Cell cycle arrest in human MCF7 cells assessed as accumulation at G2/M phase at 8 uM after 24 hrs by propidium iodide staining-based flow cytometry (reference value: 16.27%)", "type": "functional"}, "MCF7 [10]": {"tested_on": "MCF7", "experiment": "Induction of apoptosis in human MCF7 cells assessed as early apoptotic cells at 2 uM after 24 hrs by annexin V-FITC/propidium iodide staining-based flow cytometry (reference value: 4.5%)", "type": "functional", "procedure,_shortened": "as §1"}, "MCF7 [11]": {"tested_on": "MCF7", "experiment": "Induction of apoptosis in human MCF7 cells assessed as late apoptotic cells at 8 uM after 24 hrs by annexin V-FITC/propidium iodide staining-based flow cytometry (reference value: 2.1%)", "type": "functional", "procedure,_shortened": "as §1"}, "MCF7 [12]": {"tested_on": "MCF7", "experiment": "Cell cycle arrest in human MCF7 cells assessed as accumulation at G1/G0 phase at 8 uM after 12 hrs by propidium iodide staining-based flow cytometry (reference value: 60.51%)", "type": "functional"}, "MCF7 [13]": {"tested_on": "MCF7", "experiment": "Induction of apoptosis in human MCF7 cells assessed as viable cells at 8 uM after 24 hrs by annexin V-FITC/propidium iodide staining-based flow cytometry (reference value: 87.1%)", "type": "functional", "conditions": "MCF7, 24 h, read-out: Activity"}, "MCF7 [14]": {"tested_on": "MCF7", "experiment": "Induction of apoptosis in human MCF7 cells assessed as viable cells at 4 uM after 12 hrs by annexin V-FITC/propidium iodide staining-based flow cytometry (reference value: 85.4%)", "type": "functional", "conditions": "MCF7, 12 h, read-out: Activity", "procedure,_shortened": "as §1"}, "MCF7 [15]": {"tested_on": "MCF7", "experiment": "Cell cycle arrest in human MCF7 cells assessed as accumulation at G2/M phase at 4 uM after 12 hrs by propidium iodide staining-based flow cytometry (reference value: 16.53%)", "type": "functional"}, "MCF7 [16]": {"tested_on": "MCF7", "experiment": "Cell cycle arrest in human MCF7 cells assessed as accumulation at G1/G0 phase at 2 uM after 12 hrs by propidium iodide staining-based flow cytometry (reference value: 60.51%)", "type": "functional"}, "MCF7 [17]": {"tested_on": "MCF7", "experiment": "Induction of apoptosis in human MCF7 cells assessed as necrotic cells at 2 uM after 24 hrs by annexin V-FITC/propidium iodide staining-based flow cytometry (reference value: 6.2%)", "type": "functional", "procedure,_shortened": "as §1"}, "MCF7 [18]": {"tested_on": "MCF7", "experiment": "Induction of apoptosis in human MCF7 cells assessed as late apoptotic cells at 2 uM after 12 hrs by annexin V-FITC/propidium iodide staining-based flow cytometry (reference value: 2.7%)", "type": "functional", "procedure,_shortened": "as §1"}, "MCF7 [19]": {"tested_on": "MCF7", "experiment": "Induction of apoptosis in human MCF7 cells assessed as early apoptotic cells at 4 uM after 24 hrs by annexin V-FITC/propidium iodide staining-based flow cytometry (reference value: 4.5%)", "type": "functional", "procedure,_shortened": "as §1"}, "HEK293": {"tested_on": "HEK293", "experiment": "Cytotoxicity against human HEK293 cells after 72 hrs by MTT assay", "type": "cell-based", "conditions": "HEK293, 72 h"}, "MCF7 [20]": {"tested_on": "MCF7", "experiment": "Induction of apoptosis in human MCF7 cells assessed as early apoptotic cells at 2 uM after 12 hrs by annexin V-FITC/propidium iodide staining-based flow cytometry (reference value: 7.2%)", "type": "functional", "procedure,_shortened": "as §1"}, "MCF7 [21]": {"tested_on": "MCF7", "experiment": "Cell cycle arrest in human MCF7 cells assessed as accumulation at S phase at 4 uM after 12 hrs by propidium iodide staining-based flow cytometry (reference value: 26.65%)", "type": "functional"}, "MCF7 [22]": {"tested_on": "MCF7", "experiment": "Induction of apoptosis in human MCF7 cells assessed as viable cells at 2 uM after 24 hrs by annexin V-FITC/propidium iodide staining-based flow cytometry (reference value: 87.1%)", "type": "functional", "conditions": "MCF7, 24 h, read-out: Activity", "procedure,_shortened": "as §1"}, "MCF7 [23]": {"tested_on": "MCF7", "experiment": "Induction of apoptosis in human MCF7 cells assessed as late apoptotic cells at 2 uM after 24 hrs by annexin V-FITC/propidium iodide staining-based flow cytometry (reference value: 2.1%)", "type": "functional", "procedure,_shortened": "as §1"}, "MCF7 [24]": {"tested_on": "MCF7", "experiment": "Cell cycle arrest in human MCF7 cells assessed as accumulation at G2/M phase at 2 to 8 uM by propidium iodide staining-based flow cytometry", "type": "functional", "conditions": "TDE = time-dependent effect"}, "MCF7 [25]": {"tested_on": "MCF7", "experiment": "Induction of apoptosis in human MCF7 cells at 2 to 8 uM by annexin V-FITC/propidium iodide staining-based flow cytometry", "type": "functional, cell-based", "conditions": "TDE = time-dependent effect"}, "MCF7 [26]": {"tested_on": "MCF7", "experiment": "Cytotoxicity against human MCF7 cells after 72 hrs by MTT assay", "type": "functional, cell-based", "conditions": "MCF7, 72 h", "procedure,_shortened": "(§2)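 Cells were grown in RPMI1640 and seeded at 5 × 10^3 cells/well, then left 24 h at 37 °C. Medium was replaced with fresh medium holding a range of compound concentrations, from 10 mM DMSO stocks with final DMSO at most 0.1%. Exposure lasted 72 h. MTT (5 mg/mL) was added for 4 h at 37 °C, formazan was dissolved in DMSO and A570 was read. IC50 came from dose-response curves as mean ± SD of three independent experiments.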"}, "MCF7 [27]": {"tested_on": "MCF7", "experiment": "Induction of apoptosis in human MCF7 cells after 12 to 24 hrs by annexin V-FITC/propidium iodide staining-based flow cytometry", "type": "functional, cell-based", "procedure,_shortened": "as §1"}, "MCF7 [28]": {"tested_on": "MCF7", "experiment": "Cell cycle arrest in human MCF7 cells assessed as accumulation at G1/G0 phase at 4 uM after 24 hrs by propidium iodide staining-based flow cytometry (reference value: 46.77%)", "type": "functional"}, "MCF7 [29]": {"tested_on": "MCF7", "experiment": "Induction of apoptosis in human MCF7 cells assessed as viable cells at 2 uM after 12 hrs by annexin V-FITC/propidium iodide staining-based flow cytometry (reference value: 85.4%)", "type": "functional", "conditions": "MCF7, 12 h, read-out: Activity", "procedure,_shortened": "as §1"}, "[30]": {"experiment": "Cytotoxicity against human EC9706 cells after 72 hrs by MTT assay", "type": "functional, cell-based", "conditions": "EC9706, 72 h", "procedure,_shortened": "as §2"}, "MCF7 [31]": {"tested_on": "MCF7", "experiment": "Induction of apoptosis in human MCF7 cells assessed as viable cells at 8 uM after 12 hrs by annexin V-FITC/propidium iodide staining-based flow cytometry (reference value: 85.4%)", "type": "functional", "conditions": "MCF7, 12 h, read-out: Activity", "procedure,_shortened": "as §1"}},
  "note": "pIC50: −log10 of the molar value.",
  "data": [
    {"molecule": "O=C(CSC(=S)N[C@H]1CCOC1=O)Nc1ccc(C(=O)/C=C/c2ccccc2Cl)cc1", "values": [
      {"measurement": "Activity", "setting": "MCF7 [1]", "result": "Dose-dependent effect"},
      {"measurement": "Activity", "setting": "MCF7 [2]", "result": 19, "unit": "%"},
      {"measurement": "Activity", "setting": "MCF7 [3]", "result": 5.6, "unit": "%"},
      {"measurement": "Activity", "setting": "MCF7 [4]", "result": 1.7, "unit": "%"},
      {"measurement": "Activity", "setting": "MCF7 [5]", "result": 43.2, "unit": "%"},
      {"measurement": "Activity", "setting": "MCF7 [6]", "result": 14.45, "unit": "%"},
      {"measurement": "Activity", "setting": "MCF7 [7]", "result": 3.5, "unit": "%"},
      {"measurement": "Activity", "setting": "MCF7 [8]", "result": 40.44, "unit": "%"},
      {"measurement": "Activity", "setting": "MCF7 [9]", "result": 63.06, "unit": "%"},
      {"measurement": "Activity", "setting": "MCF7 [10]", "result": 16.4, "unit": "%"},
      {"measurement": "Activity", "setting": "MCF7 [11]", "result": 6.1, "unit": "%"},
      {"measurement": "Activity", "setting": "MCF7 [12]", "result": 46.48, "unit": "%"},
      {"measurement": "viability at 8 µM", "setting": "MCF7 [13]", "result": 46, "unit": "%"},
      {"measurement": "viability at 4 µM", "setting": "MCF7 [14]", "result": 77.9, "unit": "%"},
      {"measurement": "Activity", "setting": "MCF7 [15]", "result": 20.51, "unit": "%"},
      {"measurement": "Activity", "setting": "MCF7 [16]", "result": 67.5, "unit": "%"},
      {"measurement": "Activity", "setting": "MCF7 [17]", "result": 5.7, "unit": "%"},
      {"measurement": "Activity", "setting": "MCF7 [18]", "result": 1.7, "unit": "%"},
      {"measurement": "Activity", "setting": "MCF7 [19]", "result": 23.6, "unit": "%"},
      {"measurement": "pIC50", "setting": "HEK293", "result": 4.68},
      {"measurement": "Activity", "setting": "MCF7 [20]", "result": 11.4, "unit": "%"},
      {"measurement": "Activity", "setting": "MCF7 [21]", "result": 24.4, "unit": "%"},
      {"measurement": "viability at 2 µM", "setting": "MCF7 [22]", "result": 75.8, "unit": "%"},
      {"measurement": "Activity", "setting": "MCF7 [23]", "result": 2.1, "unit": "%"},
      {"measurement": "Activity", "setting": "MCF7 [24]", "result": "tde"},
      {"measurement": "Activity", "setting": "MCF7 [25]", "result": "tde"},
      {"measurement": "pIC50", "setting": "MCF7 [26]", "result": 5.25},
      {"measurement": "Activity", "setting": "MCF7 [27]", "result": "Dose-dependent effect"},
      {"measurement": "Activity", "setting": "MCF7 [28]", "result": 39.43, "unit": "%"},
      {"measurement": "viability at 2 µM", "setting": "MCF7 [29]", "result": 82.1, "unit": "%"},
      {"measurement": "pIC50", "setting": "[30]", "result": 4.47},
      {"measurement": "viability at 8 µM", "setting": "MCF7 [31]", "result": 75.9, "unit": "%"}
    ]}
  ]
}
